High-throughput results (PubChem)
Beta apoptosis = blocks beta cell apoptosis; INS-1E cytokine-induced death, ATP luminescence, 48 h; percent of positive-control rescue, neutral wells zero; protection from apoptosis, % (no concentration beside the values); 300,000 tested, 0.8% active; AID 435005;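 active = Every replicate reaches about 75%, or at least half do and their mean reaches it too, limit read from the data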;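 also: higher means more ATP so stronger rescue from cytokine killing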
Mdm2 MdmX PPI = disrupts the human Mdm2-MdmX interaction; O15151+Q00987; SaOS-2 split-luciferase Mdm2/MdmX complementation, luminescence; inhibition, % at 8 µM; 330,000 tested, 3% active; AID 485346;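 active = inhibition of at least 50% at 8 µM in the primary screen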
CSC inhib = cancer stem cell inhibition; 300,000 tested, 1.1% active; inhibition, % at 7.5 µM; AID 2717; cancer stem cell-like cells viability, luminescence; in the data active = inhibition above about 75%; tested in HMLE shEcad cells
UPR XBP1 act = adaptive UPR (XBP1) activation; activation, % at 20 µM; CHO-XBP1 luciferase reporter, IRE1-XBP1 UPR activation, luminescence; percent of tunicamycin response, DMSO as zero; 330,000 tested, 0.33% active;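 active = versus positive control, 20 µM dose yields 30% or more activation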
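Signal: luciferase luminescence; Assay system: CHO-XBP1 luciferase reporter cells; Amount: one thousand reporter cells per well; Dosing: 20 µM single concentration, DMSO 1%; Benchmarks: high control tunicamycin 10 µg/mL final, low control DMSO vehicle only; Schedule: 6 h compound exposure at 37 °C, 5% CO2; Evaluation: percent activation relative to tunicamycin reference.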
UPR CHOP act = activators of apoptotic arm of unfolded protein response (CHOP); CHO-CHOP luciferase reporter, UPR activation, luminescence; percent of tunicamycin response over DMSO baseline; activation, % at 10 µM; 330,000 tested, 0.34% active; AID 449763;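 active = at 10 µM dose, activation of 40% or more, normalized to positive control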
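Assay system: CHO-CHOP cells, stable luciferase reporter of PERK-eIF2a-CHOP signalling / Buffer or medium: F12 plus 10% serum / Compound dosing: one dose, 10 µM in 0.5% DMSO / Times: 6 h compound treatment, 37 °C / Technique: luciferase luminescence / Read-out: % reporter activation, DMSO baseline versus tunicamycin full activation / Benchmarks: tunicamycin and DMSO controls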
T cruzi repl = blocks replication of Trypanosoma cruzi. T. cruzi beta-gal in NIH3T3, luminescence, 90 h. inhibition, % (concentration not given with the values). 300,000 tested, 1.4% active. AID 1885;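 active = mean inhibition across valid replicates above about 55%, limit read from the data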;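 also: signal also drops with host cell toxicity which is not excluded here; higher percent means less beta-gal luminescence so fewer parasites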
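compound dosing = single 50 nL compound addition per well in DMSO | material = NIH/3T3 host cells with β-galactosidase reporter T. cruzi | input = 5,000 host fibroblasts per well | timing = ≥90 h infection period, 3 h prior cell attachment | read-out basis = percent inhibition of parasite-derived β-gal signal | detection = GalScreen β-gal luminescence, detergent lysis, 60 min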
Mdm2-MdmX conf = human Mdm2/MdmX binding inhibition, confirmed; AID 489028; luminescent assay; 10,000 tested, 55% active; shares compounds with Mdm2 MdmX PPI; inhibition, % at 8 µM; in the data active = inhibition above about 40%
FLuc counter = full-length luciferase inhibition in Mdm2/MdmX counter-screen | inhibition, % at 8 µM | AID 504607 | shares compounds with Mdm2 MdmX PPI | 6,200 tested, 77% active | SaOS-2 full-length luciferase counterscreen, luminescence;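 active = mean inhibition at 8 µM reaching about 37%, which flags the compound as non-specific, limit read from the data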;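 also: p53-null SaOS-2 cells with luciferase driven by a doxycycline-inducible promoter; compound on cells about two nights before reading with doxycycline added after day one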
A number is an active result; n = inactive; x = not tested or not shown. This is a sample that favours compounds with a hit; in the whole collection about 5% have one here.

SMILES | Beta apoptosis | Mdm2 MdmX PPI | CSC inhib | UPR XBP1 act | UPR CHOP act | T cruzi repl | Mdm2-MdmX conf | FLuc counter
CN1[C@H]2CC[C@@H]1C(C(=O)N1CCOCC1)=C(O)C2 | n | n | n | n | n | x | x | x
CCCCCCn1c(N)c(C(=O)NCCN2CCOCC2)c2nc3ccccc3nc21 | n | 58 | 111 | n | n | n | n | x
COc1ccccc1/C=C1\C(=O)NC(=S)N(c2ccccc2)C1=O | n | n | n | n | n | n | x | x
O=C(CCCc1ccccc1)NCCc1cnc[nH]1 | n | n | n | n | n | n | x | x
C[n+]1c(-c2ccccc2)cc(-c2ccc(O)cc2)cc1-c1ccccc1 | n | n | n | n | n | n | x | x
COC(=O)C1=C(c2cccc(NC(C)=O)c2)C[C@@H]2CC[C@H]1N2C | n | n | n | n | n | x | x | x
CCCCCn1c(N)c(C(=O)NCc2cccs2)c2nc3ccccc3nc21 | n | n | n | n | n | n | x | x
CCn1c(O)c(N=Nc2ccc(S(=O)(=O)N3CCOCC3)cc2)c(=O)n(CC)c1=S | n | 58 | n | n | n | n | n | x
